In PMC3702663 (Journal of chemical information and modeling, 2013):
Like-named read-outs stand apart in the source and are kept apart here.

Assays:
DOP receptor [1] = target: T1, DOP receptor (Homo sapiens, UniProt P41143); test: BRET-based G protein; type: cell-based
MOP receptor [2] = target: T2, MOP receptor (Homo sapiens, UniProt P35372); test: Competitive inhibition of 3H-diprenorphine binding at the MOP receptor; conditions: 3H-diprenorphine 0.3 nM
DOP receptor [3] = target: T1, DOP receptor; test: Competitive inhibition of 3H-diprenorphine binding at the DOP receptor; conditions: 3H-diprenorphine 0.3 nM
hKOP receptor [4] = target: T3, hKOP receptor (Homo sapiens, UniProt P41145); test: BRET-based G protein; type: cell-based; conditions: relative to EKC
MOP receptor [5] = target: T2, MOP receptor; test: BRET-based G protein; type: cell-based
hKOP receptor [6] = target: T3, hKOP receptor; test: BRET-based arrestin3 recruitment assay, hKOP-RLuc8 with arrestin3-mVenus; type: cell-based; conditions: Potency for arrestin3 recruitment at hKOP receptor, 5 min after ligand
Method in brief: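 HEK293T cells transfected with polyethylenimine (1:3) using 0.2 µg hKOP receptor with C-terminal RLuc8, 15 µg human arrestin3-mVenus and 4.8 µg empty vector (20 µg total), grown in DMEM/10% FBS. Assayed 48 h post-transfection: cells resuspended in PBS, ~200,000/well, 5 µM coelenterazine H, then ligand 5 min later.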

hKOP receptor [7] = target: T3, hKOP receptor; type: binding

SMILES | Agonistic activity at the DOP receptor, in words (DOP receptor [1]; BRET) | EC50 (DOP receptor [1]; read-out: Potency for G protein activation at the DOP receptor, BRET) | Ki (MOP receptor [2]; Ki MOP, means ± S.E.M. (n=3)) | Ki (DOP receptor [3]; Ki DOP, means ± S.E.M. (n=3)) | Agonistic activity (GαoB activation) at hKOP receptor, in words (hKOP receptor [4]) | Agonistic activity at the MOP receptor, in words (MOP receptor [5]) | EC50 (hKOP receptor [6]) | Ki (hKOP receptor [7]) | Ki (MOP receptor [2]; Ki at the MOP receptor, reference ligand) | Ki (DOP receptor [3]; Ki at the DOP receptor, reference ligand) | EC50 (DOP receptor [1]) | Inhibition of 3H-diprenorphine binding (primary testing) (hKOP receptor [7]; 100 µM compound, 3H-diprenorphine 0.3 nM)
O=C(CN1CCCC1C(=O)Nc1nccs1)Nc1cccc(F)c1 (centres unmarked) [MCKK-17S, 1-(2-(3-fluorophenylamino)-2-oxoethyl)-N-(thiazol-2-yl)pyrrolidine-2-carboxamide] | did not significantly activate the DOP receptor | > 1000 µM | > 10000 µM | > 10000 µM | full agonism relative to EKC | Neither the racemic nor the MCKK-17 stereoisomers displayed significant activity | 120 ± 47 µM | 120 µM |  |  |  | 
CC[C@]12CCN(CC3CC3)[C@H](C(=O)c3ccc(O)cc31)[C@@H]2C [EKC, ethylketocyclazocine, reference compound] |  |  |  |  |  |  |  |  | 0.17 ± 0.1 µM | 0.25 ± 0.031 µM |  | 
O=C(CN1CCCC1C(=O)Nc1nccs1)Nc1cccc(F)c1 (racemic) [MCKK-17, 1-(2-(3-fluorophenylamino)-2-oxoethyl)-N-(thiazol-2-yl)pyrrolidine-2-carboxamide] |  |  |  |  |  | Neither the racemic nor the MCKK-17 stereoisomers displayed significant activity | 160 ± 38 µM |  |  |  | > 1000 µM | partially but significantly inhibited
O=C(CN1CCCC1C(=O)Nc1nccs1)Nc1cccc(F)c1 (centres unmarked) [MCKK-17R, 1-(2-(3-fluorophenylamino)-2-oxoethyl)-N-(thiazol-2-yl)pyrrolidine-2-carboxamide] | most active enantiomer at the DOP receptor |  | 510 µM | 290 µM |  | Neither the racemic nor the MCKK-17 stereoisomers displayed significant activity | > 1000 µM |  |  |  | > 1000 µM | 
